Legend:
[1] = target: T1, Amine oxidase [flavin-containing] A (Rattus norvegicus, UniProt P21396); experiment: Inhibition of MAOA in rat brain mitochondrial suspension; assay type: tissue-based
T1 sequence (P21396 whole entry): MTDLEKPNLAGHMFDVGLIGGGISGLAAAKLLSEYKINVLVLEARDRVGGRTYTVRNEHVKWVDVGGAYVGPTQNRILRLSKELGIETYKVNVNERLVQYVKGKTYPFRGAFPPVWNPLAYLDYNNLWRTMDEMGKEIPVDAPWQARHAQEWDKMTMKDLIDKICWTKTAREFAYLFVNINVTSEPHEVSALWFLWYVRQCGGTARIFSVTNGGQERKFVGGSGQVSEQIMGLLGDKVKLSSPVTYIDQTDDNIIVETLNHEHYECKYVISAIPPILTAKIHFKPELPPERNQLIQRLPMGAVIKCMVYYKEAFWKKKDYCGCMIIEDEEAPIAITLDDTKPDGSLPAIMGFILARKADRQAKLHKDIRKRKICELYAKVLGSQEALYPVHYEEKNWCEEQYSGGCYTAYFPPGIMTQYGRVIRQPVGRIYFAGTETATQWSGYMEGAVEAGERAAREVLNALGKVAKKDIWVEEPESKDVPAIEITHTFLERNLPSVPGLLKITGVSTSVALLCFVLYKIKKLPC
Procedure, shortened: (§1)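 Rat brain mitochondria; MAO-A substrate 5-HT, MAO-B substrate DMAPEA; metabolites measured by HPLC with electrochemical detection. Percent inhibition relative to enzyme treated alike without inhibitor; IC50 from inhibition vs –log concentration (mean ± SD, at least two independent experiments, each in triplicate). Ki by Cheng–Prusoff with Km 100 μM (5-HT, MAO-A) and 5 μM (DMAPEA, MAO-B).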

Rattus norvegicus = species: Rattus norvegicus; experiment: Selectivity ratio of Ki for rat MAOA to Ki for rat MAOB
Procedure, shortened: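 Ki(rMAO-A)/Ki(rMAO-B), each from rat brain mitochondrial IC50 by Cheng–Prusoff (5-HT for MAO-A, Km 100 μM; DMAPEA for MAO-B, Km 5 μM; HPLC-electrochemical detection).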

[2] = target: T2, Amine oxidase [flavin-containing] B (Homo sapiens, UniProt P27338); experiment: Inhibition of human recombinant MAOB by spectrophotometrically
T2 sequence (P27338 whole entry): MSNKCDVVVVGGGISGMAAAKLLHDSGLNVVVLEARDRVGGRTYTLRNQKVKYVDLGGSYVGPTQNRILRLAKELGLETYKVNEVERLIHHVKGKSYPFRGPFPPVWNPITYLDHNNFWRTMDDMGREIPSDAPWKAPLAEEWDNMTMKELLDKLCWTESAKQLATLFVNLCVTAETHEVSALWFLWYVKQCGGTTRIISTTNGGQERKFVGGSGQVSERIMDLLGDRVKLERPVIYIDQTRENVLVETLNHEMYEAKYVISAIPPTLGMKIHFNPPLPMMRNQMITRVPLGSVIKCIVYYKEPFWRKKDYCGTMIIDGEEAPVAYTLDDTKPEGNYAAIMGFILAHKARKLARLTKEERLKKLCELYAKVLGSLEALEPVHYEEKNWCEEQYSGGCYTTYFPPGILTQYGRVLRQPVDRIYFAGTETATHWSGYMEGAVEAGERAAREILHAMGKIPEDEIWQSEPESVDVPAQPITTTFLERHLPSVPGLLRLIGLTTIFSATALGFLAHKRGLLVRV
Procedure, shortened: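 Purified human recombinant MAO-B; benzylamine substrate in 50 mM Hepes pH 7.5 with 0.5% (w/v) reduced Triton X-100 at 25 °C. Benzaldehyde formation monitored at 250 nm. Ki from full kinetic determinations (initial velocities at varied inhibitor levels; Lineweaver–Burk analysis).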

[3] = target: T3, Amine oxidase [flavin-containing] B (Rattus norvegicus, UniProt P19643); experiment: Inhibition of MAOB in rat brain mitochondrial suspension; assay type: tissue-based; procedure, shortened: as §1
T3 sequence (P19643 whole entry): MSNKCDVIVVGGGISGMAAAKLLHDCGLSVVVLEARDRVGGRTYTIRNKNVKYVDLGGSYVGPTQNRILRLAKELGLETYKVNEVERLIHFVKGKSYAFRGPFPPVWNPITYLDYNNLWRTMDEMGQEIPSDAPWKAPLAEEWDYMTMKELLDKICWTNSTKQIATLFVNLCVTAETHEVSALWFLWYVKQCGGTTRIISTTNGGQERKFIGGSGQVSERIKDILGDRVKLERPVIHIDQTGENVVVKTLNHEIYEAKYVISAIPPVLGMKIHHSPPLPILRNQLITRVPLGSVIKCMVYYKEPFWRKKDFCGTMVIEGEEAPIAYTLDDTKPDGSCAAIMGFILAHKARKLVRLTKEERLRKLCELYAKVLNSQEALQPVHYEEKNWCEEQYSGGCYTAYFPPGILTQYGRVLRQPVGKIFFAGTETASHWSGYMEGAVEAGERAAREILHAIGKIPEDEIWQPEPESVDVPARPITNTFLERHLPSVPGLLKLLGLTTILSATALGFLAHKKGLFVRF

[4] = target: T4, Amine oxidase [flavin-containing] A (Homo sapiens, UniProt P21397); experiment: Inhibition of human recombinant MAOA by spectrophotometrically
T4 sequence (P21397 whole entry): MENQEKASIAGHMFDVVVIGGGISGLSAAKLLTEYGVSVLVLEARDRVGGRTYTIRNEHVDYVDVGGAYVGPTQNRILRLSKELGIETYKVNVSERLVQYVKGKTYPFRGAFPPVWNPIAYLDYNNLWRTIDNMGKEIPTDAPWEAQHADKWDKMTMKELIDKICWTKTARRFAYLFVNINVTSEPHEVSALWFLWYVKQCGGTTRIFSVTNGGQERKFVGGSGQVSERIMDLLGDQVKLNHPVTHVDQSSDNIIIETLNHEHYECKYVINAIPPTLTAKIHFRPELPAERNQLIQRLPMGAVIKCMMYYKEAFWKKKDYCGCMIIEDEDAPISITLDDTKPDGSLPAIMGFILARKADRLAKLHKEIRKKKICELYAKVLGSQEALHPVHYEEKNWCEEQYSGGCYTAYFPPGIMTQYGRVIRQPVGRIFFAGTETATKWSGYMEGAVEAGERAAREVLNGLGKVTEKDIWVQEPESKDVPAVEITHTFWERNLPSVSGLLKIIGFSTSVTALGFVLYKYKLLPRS
Procedure, shortened: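 Purified human recombinant MAO-A; initial oxidation rates read spectrophotometrically at 30 °C in 50 mM potassium phosphate pH 7.4 with 0.05% Triton X-100. Kynuramine 0.1–0.9 mM at six inhibitor concentrations spanning 10-fold; product followed at 314 nm. Ki taken directly from full kinetic analysis; errors from a single kinetic analysis.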

Homo sapiens = species: Homo sapiens; experiment: Selectivity ratio of Ki for human MAOA to Ki for human MAOB

| Structure (SMILES) | Ki [1] [µM] | Ratio Ki (Rattus norvegicus) | Ki [2] [µM] | Ki [3] [µM] | Ki [4] [µM] | Ratio Ki (Homo sapiens) |
| --- | --- | --- | --- | --- | --- | --- |
| O=C1CSC(c2ccccc2)CN1 (racemic) | 9.19 | 1 | > 100 | 9.58 | > 100 | – |
| CCCOc1ccc(C2CNC(=O)CS2)cc1 (racemic) | 8.68 | 6 | 2.4 | 1.49 | 40 | 16.7 |
| CCOc1ccc(C2CNCCS2)cc1 (racemic) | 2.17 | 1 | 2.1 | 2.17 | 9.6 | 5 |
| CCCCOc1ccc(C2CNCCS2)cc1 (racemic) | 14.1 | 52 | 0.068 | 0.27 | 2.5 | 37 |
| c1ccc(COc2ccc(C3CNCCS3)cc2)cc1 (racemic) | 19 | 146 | 0.038 | 0.13 | > 100 | > 2600 |
| COc1ccc(C2CNC(=O)CS2)cc1 (racemic) | 9.28 | 0.68 | > 100 | 13.6 | > 100 | – |
| CCOc1ccc(C2CNC(=O)CS2)cc1 (racemic) | 12.3 | 3.6 | 16.9 | 3.4 | 60 | 3.5 |
| CCCCOc1ccc(C2CNC(=O)CS2)cc1 (racemic) | 50.9 | 318 | 0.46 | 0.16 | 10 | 22 |
| O=C1CSC(c2ccc(OCc3ccccc3)cc2)CN1 (racemic) | 27.5 | 373 | 0.048 | 0.074 | > 100 | > 2000 |
| COc1ccc(C2CNCCS2)cc1 (racemic) | 6.39 | 1.7 | > 100 | 3.85 | 16.2 | – |
| CCCOc1ccc(C2CNCCS2)cc1 (racemic) | 3.69 | 4 | 0.13 | 0.98 | 6.62 | 51 |
| c1ccc(C2CNCCS2)cc1 (racemic) | 10.6 | 5 | > 100 | 2.23 | > 100 | – |
| C[C@H](N)Cc1ccccc1 [DEXTROAMPHETAMINE] | 12.2 | > 0.12 | 280 | > 100 | 14.4 | 0.05 |
